PAD4 inh = blocks human protein arginine deiminase 4; recombinant PAD4, RCA probe fluorescence polarization; inhibition, % at 6.36 µM; actives 0.41% (n = 330,000); AID 485272;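 active = percent inhibition above a cutoff equal to the mean of all tested compounds plus 3 SD, cut at about 15% in these data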;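 note: 0% = PAD4 with RCA probe and DMSO and 100% = probe without PAD4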
TDP2 inh = blocks human TDP2 phosphodiesterase activity | recombinant TDP2, T5PNP hydrolysis, p-nitrophenol absorbance 415 nm | O95551 | actives 0.34% (n = 370,000) | inhibition, % at 12.8 µM;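 active = inhibition above the mean of all tested compounds plus 3 SD, set per campaign, cut at about 25% in these data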;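 note: 0% = DMSO with enzyme and 100% = buffer with substrate but no TDP2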
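Read-out basis: percent inhibition. System: recombinant human TDP2. Buffer or medium: Mg2+-containing Tris-HCl buffer, pH 7.5. Repeats: single replicate. Timing: reaction 2 h, 37 °C. Benchmarks: high control without enzyme, low control DMSO plus TDP2. Probe or stimulus: 5 mM T5PNP. Doses: 12.8 µM only. Measured by: epi absorbance of p-nitrophenol freed from T5PNP by hydrolysis.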
SUMO HTRF inh = SUMOylation inhibition. HTRF SUMOylation assay, SAE1/SAE2 + UBC9, in vitro. inhibition, % at 35 µM. actives 0.36% (n = 290,000). AID 2006; in the data active = inhibition above about 50%, passing the limit was not always enough
Apaf-1 inh = human Apaf-1 inhibition | O14727 | inhibition, % at 20 µM | reconstituted apoptosome caspase-3 activity, DEVD-Rh110 fluorescence | actives 0.71% (n = 330,000); active = inhibition of at least 40% at 20 µM;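 note: plate controls were DMSO wells for no effect and DEVD-CHO caspase inhibitor wells for full effect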
Target sequence (O14727 whole entry, looked up): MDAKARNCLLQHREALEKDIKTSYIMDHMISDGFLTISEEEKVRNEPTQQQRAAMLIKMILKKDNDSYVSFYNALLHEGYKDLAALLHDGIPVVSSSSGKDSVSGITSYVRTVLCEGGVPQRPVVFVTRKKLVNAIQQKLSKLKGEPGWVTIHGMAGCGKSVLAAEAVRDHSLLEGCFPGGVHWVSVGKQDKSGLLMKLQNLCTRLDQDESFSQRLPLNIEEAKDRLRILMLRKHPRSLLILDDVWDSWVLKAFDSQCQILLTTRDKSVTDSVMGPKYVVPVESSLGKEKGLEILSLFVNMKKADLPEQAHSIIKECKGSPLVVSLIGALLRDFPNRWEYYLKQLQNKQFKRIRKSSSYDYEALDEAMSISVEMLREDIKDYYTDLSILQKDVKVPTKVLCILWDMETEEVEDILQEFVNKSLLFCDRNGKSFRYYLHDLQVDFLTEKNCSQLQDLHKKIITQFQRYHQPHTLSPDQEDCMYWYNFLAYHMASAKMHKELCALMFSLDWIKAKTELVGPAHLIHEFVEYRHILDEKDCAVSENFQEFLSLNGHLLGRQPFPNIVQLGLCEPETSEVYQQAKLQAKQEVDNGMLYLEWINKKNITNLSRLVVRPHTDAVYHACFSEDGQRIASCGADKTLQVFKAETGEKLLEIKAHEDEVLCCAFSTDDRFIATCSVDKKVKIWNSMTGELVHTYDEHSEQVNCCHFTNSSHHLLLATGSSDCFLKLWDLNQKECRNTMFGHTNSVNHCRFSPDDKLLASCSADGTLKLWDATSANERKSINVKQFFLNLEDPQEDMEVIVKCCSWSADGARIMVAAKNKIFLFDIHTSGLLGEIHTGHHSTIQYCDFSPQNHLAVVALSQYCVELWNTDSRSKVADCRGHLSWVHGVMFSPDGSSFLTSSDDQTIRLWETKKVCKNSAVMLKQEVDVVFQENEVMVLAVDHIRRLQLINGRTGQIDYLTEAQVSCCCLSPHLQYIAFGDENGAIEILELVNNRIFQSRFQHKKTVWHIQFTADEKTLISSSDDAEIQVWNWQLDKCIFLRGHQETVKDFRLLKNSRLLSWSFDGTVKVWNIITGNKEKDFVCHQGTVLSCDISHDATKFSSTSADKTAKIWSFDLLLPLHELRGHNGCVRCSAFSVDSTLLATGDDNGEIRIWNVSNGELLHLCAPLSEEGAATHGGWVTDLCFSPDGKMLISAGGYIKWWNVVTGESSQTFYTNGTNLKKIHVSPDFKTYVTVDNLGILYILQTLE
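detection = Rh110 fluorescence intensity | test system = biochemical Apaf-1 apoptosome reconstitution | also added = cytochrome c and DEVD-Rh110 substrate | schedule = 30 min plus 50 min, RT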
GASC-1 inh = blocks human GASC-1 demethylase activity | Q9H3R0 | GST-JMJD2C(1-420) H3K9me3 demethylation, DELFIA europium | inhibition, % at 2.35 µM | actives 0.069% (n = 330,000);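 active = more than half of a compound's replicate wells show inhibition beyond 50%, single wells judged on their own value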;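 note: signal counts dimethyl H3K9 product captured on neutravidin plate; 0% = median of DMSO wells and 100% = 0.3 times that DMSO median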
GSTO1 inh = GSTO1 inhibition, counter-screen for RBBP9 inhibitors; recombinant GSTO1, activity-based probe fluorescence polarization; inhibition, % at 5.96 µM; actives 1.1% (n = 300,000);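 active = inhibition above the campaign mean inhibition plus 3 SD, cut at about 35% in these data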;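 note: 0% = GSTO1-1 with DMSO and 100% = wells lacking GSTO1-1 enzyme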
GSTO1 confirm = confirmation of human GSTO1 inhibitors; AID 2176; recombinant GSTO1, probe fluorescence polarization; shares compounds with GSTO1 inh; actives 54% (n = 2,400); inhibition, % at 5.96 µM;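 active = inhibition above the primary screen's cutoff, its mean inhibition plus 3 SD, cut at about 35% in these data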;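 note: loss of polarization as inhibitors block binding of rhodamine sulfonate ester activity probe; 0% = GSTO1 with DMSO and 100% = wells lacking GSTO1 enzyme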
GSTO1 ABPP inh = GSTO1 (human) inhibition by gel ABPP. shares compounds with GSTO1 inh. recombinant GSTO1, gel ABPP SE-Rh probe fluorescence. inhibition, % at 1 µM. actives 30% (n = 130). AID 463110;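 active = inhibition of the enzyme GSTO1 above about 75%, limit read from the data; inactive = inhibition below that limit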
PAD4 confirm = PAD4 (human) inhibition, confirmed | actives 28% (n = 1,200) | inhibition, % at 6.36 µM | AID 488796 | shares compounds with PAD4 inh | recombinant PAD4, RCA probe fluorescence polarization;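 active = mean inhibition across replicates above the hit cutoff set by the earlier primary screen, cut at about 15% in these data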;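 note: inhibitors block active-site labeling by the probe so polarization falls; 0% = PAD4 with probe and DMSO and 100% = probe without PAD4 enzyme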
Apaf-1 inh conf = confirmation of Apaf-1 inhibitors; AID 504614; reconstituted apoptosome, caspase-3 DEVD-Rh110 fluorescence; inhibition, % at 20 µM; actives 25% (n = 1,800); shares compounds with Apaf-1 inh;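 active = mean inhibition of at least 40% at 20 µM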;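 note: plate controls were DMSO wells for no effect and DEVD-CHO caspase inhibitor control wells for full effect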
Rh110 quench = counter-screen for Apaf-1 inhibitors: fluorescence interference | Rh110 fluorescence interference, quenched caspase reaction | shares compounds with Apaf-1 inh | activation (fluorescence interference), % at 20 µM | AID 504615 | 1,800 tested, under 10 active;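 active = signal rise of 40% or more at 20 µM, treated as a fluorescence artifact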
Apaf1 inh interf = shows fluorescence interference in the Apaf-1 inhibitor assay format. 460 tested, under 10 active. IC50, µM. shares compounds with Apaf-1 inh. fluorescence interference counterscreen, Apaf-1 assay format. AID 588538; call rule not given here
TDP2 inh conf = confirmation of human TDP2 inhibitors | shares compounds with TDP2 inh | recombinant human TDP2, absorbance read-out | inhibition, % at 12.8 µM | actives 22% (n = 1,100); in the data active = inhibition above about 25%;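 note: 0% = vehicle with enzyme and 100% = no enzyme buffer only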
* hit, by the source's call; ? = inconclusive; . = no result given. Rows were chosen to be rich in hits. Some 1.6% of all compounds tested hit in one or more screens of this group.

SMILES	PAD4 inh	TDP2 inh	SUMO HTRF inh	Apaf-1 inh	GASC-1 inh	GSTO1 inh	GSTO1 confirm	others
CCC(C)NC(=O)c1c(N)n(Cc2ccc3c(c2)OCO3)c2nc3ccccc3nc12 (configuration not stated)	-15	5	96	96*	38	53*	6
COc1ccccc1N	.	-7	.	.	.	.	.
CC(=O)Nc1ccccc1OC(=O)N(C)C	-4	-5	23	-5	0	-1	.
CN1CCc2cc3c(c4c2C1Cc1ccccc1-4)OCO3 (configuration not stated)	58*	23	37	91*	-3	77*	63*	PAD4 confirm=-12;Apaf-1 inh conf=67*;Rh110 quench=9;Apaf1 inh interf=>100
COc1ccc(CCNC(=O)c2c(N)n(CCN3CCOCC3)c3nc4ccccc4nc23)cc1	2	4	4	29	-24	2	.
Cc1cc(N2CCNC[C@H]2C)ccc1N1CCN[C@H](C)C1	.	-13	.	.	.	.	.
COC(=O)C1=C(c2ccccc2OCc2ccccc2)C[C@@H]2CC[C@H]1N2C(=O)NC1CCN(Cc2ccccc2)CC1	2	-18	.	39	2	.	.
Nc1ccc2ccc3cccc[n+]3c2c1	12	-10	?	1	8	33	.
c1ccc(-c2[nH]c(-c3ccccc3)[n+](CC3CO3)c2-c2ccccc2)cc1 (configuration not stated)	0	-21	-8	14	-8	84*	84*	GSTO1 ABPP inh=36
CCC(C)NC(=O)c1c(N)n(CC2CCCO2)c2nc3ccccc3nc12 (configuration not stated)	-13	62*	101	94*	113	38*	58*	Apaf-1 inh conf=56*;Rh110 quench=12;Apaf1 inh interf=>100;TDP2 inh conf=-1
CCOC(=O)C1=C(C(=O)OCC)C2(c3ccccc3)c3ccccc3C1(C)N2C (configuration not stated)	.	-5	.	.	.	.	.
Cn1ncnc2c(=O)n(C)c(=O)nc1-2	68*	.	102*	99*	81*	94*	92*	PAD4 confirm=66*
O=C1NC(=O)N(CC2CCCO2)C(=O)/C1=C/c1cccs1 (configuration not stated)	-2	9	12	-3	-2	5	.
NCC(O)c1cc(O)c(O)cc1F (configuration not stated)	-7	14	.	30	33	50*	8
CCCN(CCC)C(=O)Cc1c(-c2ccc(Cl)cc2)nc2c(Cl)cc(Cl)cn12	1	5	.	4	4	5	.
CN(C)[C@@H]1C(=O)C(C(N)=O)=C(O)[C@@]2(O)C(=O)C3=C(O)c4c(O)ccc(Cl)c4[C@@](C)(O)C3C[C@@H]12 (some centres not stated)	.	-8	28	.	.	.	.
O=C(NC1(C(F)(F)F)Oc2ccc(Cl)cc2O1)N1CCC2(CC1)OCCO2 (configuration not stated)	-4	4	-17	5	-4	62*	7
CC1=NN(c2ccccc2)C(=O)C1/C=C1\C(=O)NC(=O)N(c2cc(C)cc(C)c2)C1=O (configuration not stated)	26*	20	-10	9	2	36*	.	PAD4 confirm=3
Cc1ccc(-c2nc3ccc(C)cn3c2CC(=O)N(C)C)cc1	17*	8	.	4	-27	8	.	PAD4 confirm=10
COP(=S)(OC)SCN1C(=O)c2ccccc2C1=O	2	-4	28	12	1	38*	60*
C=CCn1c(O)c(C=Nc2ccc(N(CC)CC)cc2)c(=O)[nH]c1=O	28*	15	11	3	8	28	.	PAD4 confirm=5
C[C@H](NC(=O)OCc1ccccc1)[P+](=O)O	.	1	.	.	.	.	.
COC(=O)C1=C(c2ccc(OC(F)(F)F)cc2)C[C@@H]2CC[C@H]1N2C(=O)N1CCc2cc(OC)c(OC)cc2C1	.	-1	.	.	.	.	.
O=C(CCl)NCC1CCCO1 (configuration not stated)	-1	-2	11	-4	8	51*	65*
COc1ccc(C[C@@H]2c3cc(O)c(OC)cc3CCN2C)cc1O	4	14	5	-2	4	0	.
SMILES	PAD4 inh	TDP2 inh	SUMO HTRF inh	Apaf-1 inh	GASC-1 inh	GSTO1 inh	GSTO1 confirm	others
COCCNC(=O)c1c(NC(=O)c2ccco2)n(Cc2ccccc2)c2nc3ccccc3nc12	-10	11	99	53*	-13	6	.	Apaf-1 inh conf=18;Rh110 quench=10
CCCN1CCc2cc(O)cc3c2[C@H]1Cc1ccc(O)c(O)c1-3	18*	9	.	45*	-3	89*	3	PAD4 confirm=-6
OC1CN2CCC(O)C2C(O)C1O (configuration not stated)	.	4	.	.	.	.	.
O=C(NCCN1CCC2(CC1)C(=O)NCN2c1ccccc1)c1cccc(F)c1	.	0	.	.	.	.	.
O=[N+]([O-])c1cc2c(cc1CNCCc1ccc3c(c1)OCO3)OCO2	-2	4	6	-12	51	6	.
COc1cc2c(cc1O)[C@@H]1Cc3ccc(OC)c(O)c3CN1CC2	-6	54*	.	93*	.	69*	6	Apaf-1 inh conf=58*;Rh110 quench=-4;Apaf1 inh interf=>100;TDP2 inh conf=38*
COc1ccccc1CN1CCN(C(=O)COc2cccc(C)c2)CC1	0	-9	-26	1	-1	2	.
Nc1c(C(=O)OCc2ccccc2)c2nc3ccccc3nc2n1Cc1cccs1	25*	25*	8	86*	-12	51*	30	PAD4 confirm=-4;Apaf-1 inh conf=23;Rh110 quench=18;TDP2 inh conf=-3
Oc1cccc2nc3ccccc3nc12	3	3	-1	5	1	70*	14
O=C(O)C(Br)Br	.	1	.	.	.	.	.
CCCCn1c(NS(=O)(=O)c2ccccc2)c(C(=O)OCC)c2nc3ccccc3nc21	63*	88*	100*	.	1	66*	66*	PAD4 confirm=-13;TDP2 inh conf=83*
O=P1(Oc2ccccc2)C[C@@H](O)[C@@H](O)[C@H](COCc2ccccc2)O1 (some centres not stated)	1	4	15	2	12	73*	5
CCCNC(=O)N1[C@H]2CC[C@@H]1C(C(=O)OC)=C(c1ccc(Cl)c(C(F)(F)F)c1)C2	-6	1	.	13	-8	.	.
CCOC(=O)c1c(N)n(CCN2CCCCC2)c2nc3ccccc3nc12	2	5	18	-7	21	7	.
